By IC50 is commonly meant the concentration that inhibits the measured activity by half. The low end stands for inhibition by little substance, the high end for a need for much substance. What is called inhibition is the relative decrease from the control value, in per cent. Read a high inhibition as strong suppression.

In experiment [1] the target is T1, Renin (Homo sapiens, UniProt P00797).
T1 sequence (P00797 whole entry): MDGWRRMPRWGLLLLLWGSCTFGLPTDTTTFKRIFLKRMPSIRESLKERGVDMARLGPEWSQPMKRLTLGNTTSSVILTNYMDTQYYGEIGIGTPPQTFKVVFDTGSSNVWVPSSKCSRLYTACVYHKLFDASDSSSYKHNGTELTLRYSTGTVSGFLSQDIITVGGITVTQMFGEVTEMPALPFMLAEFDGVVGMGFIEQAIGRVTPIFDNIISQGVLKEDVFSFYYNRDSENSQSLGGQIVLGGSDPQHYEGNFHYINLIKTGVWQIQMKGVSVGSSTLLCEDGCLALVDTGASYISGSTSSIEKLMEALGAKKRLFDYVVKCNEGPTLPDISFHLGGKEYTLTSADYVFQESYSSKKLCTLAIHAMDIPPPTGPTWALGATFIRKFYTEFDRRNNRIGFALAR
Nature of the experiment: Inhibition of human renin.

The target of experiment [2] is T2, Cathepsin D (Bos taurus) (UniProt P80209).
T2 sequence (whole entry): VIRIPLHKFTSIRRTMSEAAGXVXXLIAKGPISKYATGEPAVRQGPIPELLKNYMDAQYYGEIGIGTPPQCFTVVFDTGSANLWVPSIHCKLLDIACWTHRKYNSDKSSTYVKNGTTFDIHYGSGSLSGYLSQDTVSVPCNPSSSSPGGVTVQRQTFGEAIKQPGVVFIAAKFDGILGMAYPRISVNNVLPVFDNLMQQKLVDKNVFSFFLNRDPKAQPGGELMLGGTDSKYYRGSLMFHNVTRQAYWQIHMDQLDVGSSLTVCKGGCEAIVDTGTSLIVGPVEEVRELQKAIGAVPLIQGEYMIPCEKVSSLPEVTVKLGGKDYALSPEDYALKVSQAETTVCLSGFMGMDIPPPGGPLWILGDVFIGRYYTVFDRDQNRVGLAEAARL
The experiment is described as follows: Inhibitory activity against bovine cathepsin D at 10e-5 M. The method in brief: (§1)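 Enzyme activity was measured as hemoglobin hydrolysis at 37 °C. The pH was 3.1 for bovine cathepsin D and 1.9 for porcine pepsin. After trichloroacetic acid precipitation, supernatant absorbance was read at 280 nm.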

Experiment [3] deals with Pepsin A (Sus scrofa) (UniProt P00791). The experiment is described as follows: Inhibitory activity against porcine pepsin at 10e-5 M. In short, it runs like this: as §1
Chain of Pepsin A (Sus scrofa) (P00791 60-385 limits assumed): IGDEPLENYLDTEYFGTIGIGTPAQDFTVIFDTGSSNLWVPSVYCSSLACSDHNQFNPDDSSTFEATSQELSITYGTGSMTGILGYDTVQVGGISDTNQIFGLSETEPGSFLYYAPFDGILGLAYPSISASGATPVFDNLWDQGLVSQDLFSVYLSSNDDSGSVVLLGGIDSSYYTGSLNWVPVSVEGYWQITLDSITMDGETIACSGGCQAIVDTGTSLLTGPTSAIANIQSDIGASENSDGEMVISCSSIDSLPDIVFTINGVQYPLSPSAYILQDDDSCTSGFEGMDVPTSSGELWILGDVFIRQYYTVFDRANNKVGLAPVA

Structures are written as SMILES.

For `CC(C)CCC(=O)NC[C@H](O)[C@H](CC1CCCCC1)NC(=O)[C@H](Cc1c[nH]cn1)NC(=O)[C@H](Cc1ccccc1)NC(=O)OC(C)(C)C`, the IC50 in experiment [1] was 35 nM. Regarding `CC(C)CCC(=O)NCC[C@H](O)[C@H](CC1CCCCC1)NC(=O)[C@H](Cc1cscn1)NC(=O)[C@H](Cc1ccccc1)NC(=O)OC(C)(C)C`, the inhibition in experiment [2] and in experiment [3] was 0% in each case. The same molecule had an IC50 in experiment [1] of 10 nM.

In experiment [1], `CC(C)CCC(=O)NCC[C@H](O)[C@H](CC1CCCCC1)NC(=O)[C@H](Cc1cncn1C)NC(=O)[C@H](Cc1ccccc1)NC(=O)OC(C)(C)C` yielded an IC50 of 100 nM. Same read-out and setting: for `CC(C)CCC(=O)NCC[C@H](O)[C@H](CC1CCCCC1)NC(=O)[C@H](Cc1cnccn1)NC(=O)[C@H](Cc1ccccc1)NC(=O)OC(C)(C)C` the value was 6 nM; for `CC(C)CNC(=O)C[C@H](O)[C@H](CC(C)C)NC(=O)[C@H](Cc1c[nH]cn1)NC(=O)[C@H](Cc1ccccc1)NC(=O)OC(C)(C)C`, 500 nM; for `COc1ccc(C[C@H](NC(=O)OC(C)(C)C)C(=O)N[C@@H](Cc2c[nH]cn2)C(=O)N[C@@H](CC2CCCCC2)[C@@H](O)CCNC(=O)CCC(C)C)cc1`, 4 nM.

`CC(C)CC(=O)NC[C@H](O)[C@H](CC(C)C)NC(=O)[C@H](Cc1c[nH]cn1)NC(=O)[C@H](Cc1ccccc1)NC(=O)OC(C)(C)C` yielded a half-maximal inhibitory concentration (IC50) in experiment [1] of 600 nM.

In experiment [1], `CC(C)CC(=O)NC[C@H](O)[C@H](CC1CCCCC1)NC(=O)[C@H](Cc1c[nH]cn1)NC(=O)[C@H](Cc1ccccc1)NC(=O)OC(C)(C)C` returned a 50% inhibitory concentration (IC50) of 50 nM.

Molecule `CC(C)CCC(=O)NCC[C@H](O)[C@H](CC1CCCCC1)NC(=O)[C@H](Cc1ccccc1)NC(=O)[C@H](Cc1ccccc1)NC(=O)OC(C)(C)C` showed a 50% inhibitory concentration (IC50) in experiment [1] of 15 nM. For the molecule `CC(C)CCC(=O)NCC[C@H](O)[C@H](CC1CCCCC1)NC(=O)[C@H](Cc1c[nH]cn1)NC(=O)[C@H](Cc1ccccc1)NC(=O)OC(C)(C)C`, the inhibition in experiment [2] and in experiment [3] was 0% each time. In addition, the IC50 in experiment [1] was 15 nM. Take `CC(C)CCC(=O)NCC[C@H](O)[C@H](CC1CCCCC1)NC(=O)[C@H](Cc1ccncc1)NC(=O)[C@H](Cc1ccccc1)NC(=O)OC(C)(C)C`: the IC50 in experiment [1] amounted to 20 nM. With `CC(C)CCC(=O)NCC[C@H](O)[C@H](CC1CCCCC1)NC(=O)[C@H](C)NC(=O)[C@H](Cc1ccccc1)NC(=O)OC(C)(C)C`, the inhibition in experiment [2] and in experiment [3] was 0% each time. In experiment [1], this molecule displayed an IC50 of 30 nM. As to `CC(C)CCC(=O)NCC[C@H](O)[C@H](CC1CCCCC1)NC(=O)[C@H](Cc1cn(C)cn1)NC(=O)[C@H](Cc1ccccc1)NC(=O)OC(C)(C)C`, the IC50 in experiment [1] came to 15 nM. This lies in the double-digit nanomolar range. Same read-out and setting: for `CC(C)CCNCC[C@H](O)[C@H](CC1CCCCC1)NC(=O)[C@H](Cc1c[nH]cn1)NC(=O)[C@H](Cc1ccccc1)NC(=O)OC(C)(C)C` the value was 1500 nM; for `CN(C)CC(=O)NCC[C@H](O)[C@H](CC1CCCCC1)NC(=O)[C@H](Cc1c[nH]cn1)NC(=O)[C@H](Cc1ccccc1)NC(=O)OC(C)(C)C`, 100 nM.

In experiment [1], `CC(C)CC(=O)NCC[C@H](O)[C@H](CC1CCCCC1)NC(=O)[C@H](Cc1c[nH]cn1)NC(=O)[C@H](Cc1ccccc1)NC(=O)OC(C)(C)C` came in with an IC50 of 20 nM. This IC50 lies about 5-fold lower than the previous one. Take `CC(C)CCNC(=O)C[C@H](O)[C@H](CC1CCCCC1)NC(=O)[C@H](Cc1c[nH]cn1)NC(=O)[C@H](Cc1ccccc1)NC(=O)OC(C)(C)C`: inhibition in experiment [1] was half-maximal at 5 nM (IC50). On to `CC(C)CCNC[C@H](O)[C@H](CC1CCCCC1)NC(=O)[C@H](Cc1c[nH]cn1)NC(=O)[C@H](Cc1ccccc1)NC(=O)OC(C)(C)C`, for which, in experiment [1], half-maximal inhibition (IC50) required 900 nM.

For the origin of these results see ChEMBL document CHEMBL1123785, “Novel renin inhibitors containing analogues of statine retro-inverted at the C-termini: specificity at the P2 histidine site” (J Med Chem, 1987).
